Numbering of substitutions follows the chain as printed.
Assays:
QacR(E57A) = target: T1, QacR(E57A) (Staphylococcus aureus, UniProt P0A0N4, E57A); test: Intrinsic tryptophan fluorescence quenching, QacR; format: binding
T1 sequence (P0A0N4 1-188 E57A): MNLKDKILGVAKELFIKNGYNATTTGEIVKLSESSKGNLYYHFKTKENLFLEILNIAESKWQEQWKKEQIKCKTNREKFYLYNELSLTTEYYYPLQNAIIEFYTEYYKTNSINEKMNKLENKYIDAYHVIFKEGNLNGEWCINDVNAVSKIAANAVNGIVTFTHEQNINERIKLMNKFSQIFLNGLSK

QacR(E57Q) [1] = target: T2, QacR(E57Q) (Staphylococcus aureus, UniProt P0A0N4, E57Q); test: Intrinsic tryptophan fluorescence quenching, QacR; format: binding
T2 sequence (P0A0N4 1-188 E57Q): T1 sequence (P0A0N4 1-188 E57A) with A57Q

QacR(E57Q/E58Q) [2] = target: T3, QacR(E57Q/E58Q) (Staphylococcus aureus, UniProt P0A0N4, E57Q/E58Q); test: Intrinsic tryptophan fluorescence quenching, QacR; format: binding
T3 sequence (P0A0N4 1-188 E57Q/E58Q): T1 sequence (P0A0N4 1-188 E57A) with A57Q, E58Q

wt QacR = target: T4, wt QacR (Staphylococcus aureus, UniProt P0A0N4); test: Isothermal titration calorimetry, wt QacR; format: binding
T4 sequence (P0A0N4 1-188): T1 sequence (P0A0N4 1-188 E57A) with A57E

QacR(E57Q) [3] = target: T2, QacR(E57Q); test: Isothermal titration calorimetry, QacR; format: binding
QacR(E58Q) = target: T5, QacR(E58Q) (Staphylococcus aureus, UniProt P0A0N4, E58Q); test: Isothermal titration calorimetry, QacR; format: binding
T5 sequence (P0A0N4 1-188 E58Q): T1 sequence (P0A0N4 1-188 E57A) with A57E, E58Q

QacR(E57Q/E58Q) [4] = target: T3, QacR(E57Q/E58Q); test: Isothermal titration calorimetry, QacR; format: binding
mutant QacR proteins = test: Intrinsic tryptophan fluorescence quenching, mutant QacR proteins compared to wt; format: binding, Staphylococcus aureus; conditions: all mutant QacR proteins of Table 2 vs wt QacR
Summary of the method: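 C-terminally His6-tagged QacR variants were expressed in E. coli DH5α, Ni2+-NTA purified, and dialysed into 1 M NaCl, 20 mM Tris-HCl, 5% glycerol, pH 7.5. Kd was derived from quenching of intrinsic tryptophan fluorescence intensity on ligand titration. Ligands came from 2.5 mM stocks in water, diluted in 100 mM NaCl, 15 mM Tris-HCl, 2.5% glycerol, pH 7.5. Each Kd is the mean of three independent experiments.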

Row | SMILES | Kd (QacR(E57A)) | Kd (QacR(E57Q) [1]) | Kd (QacR(E57Q/E58Q) [2]) | increase in binding affinity compared to wt QacR (QacR(E57Q/E58Q) [2]; QacR(E57Q/E58Q) vs wt QacR) | Kd (wt QacR) | Kd (QacR(E57Q) [3]) | Kd (QacR(E58Q)) | Kd (QacR(E57Q/E58Q) [4]) | decrease in binding affinity compared to wt QacR (QacR(E57Q/E58Q) [4]; QacR(E57Q/E58Q) vs wt QacR, ITC) | change in binding affinity of mutant QacR proteins compared to wt QacR (mutant QacR proteins)
1 | COc1ccc2cc3[n+](cc2c1OC)CCc1cc2c(cc1-3)OCO2 [Be, berberine] | 1.88 ± 0.23 µM | 1.39 ± 0.15 µM | 0.32 ± 0.15 µM | 9 fold | – | – | – | – | – | –
2 | Cc1cc(N)c2ccccc2[n+]1CCCCCCCCCC[n+]1c(C)cc(N)c2ccccc21 [Dq, dequalinium] | – | – | – | – | 1.3 ± 0.3 µM | 1.95 ± 0.18 µM | 2.4 ± 0.2 µM | 5.2 ± 3.8 µM | 4 fold | –
3 | CN(C)c1ccc(C(=C2C=CC(=[N+](C)C)C=C2)c2ccccc2)cc1 [MG, malachite green] | 2.98 ± 0.23 µM | 1.77 ± 0.17 µM | 1.99 ± 0.08 µM | – | – | – | – | – | – | ≤ 2.4 fold
